Data set [1] has as its system U-87MG ATCC. In words: Antiproliferative activity against human U87MG cell proliferation at 0.01 to 5 nM after 48 hrs by trypan exclusion assay. Type of data set: functional, cell-based. A digest of the protocol:
(§1)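 U87MG cells in RPMI/10% FBS are arrested in G1 (0.5% FBS, 48 h). They are then treated 48 h with Cl-IB-MECA 100 nM or IB-MECA 12 nM, with or without antagonist at 0.1–10 nM or 0.01–5 nM. Live cells are counted by 0.4% trypan blue exclusion in a haemocytometer and expressed as % of control, mean ± SEM.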

Data set [2] deals with U-87 MG. The data set is described as follows: Inhibition of IBMECA-mediated human U87MG cell proliferation after 48 hrs by trypan blue exclusion assay. It counts as functional, cell-based, U-87MG ATCC. An outline of the steps:
as §1

In data set [3] the target is T1, Adenosine receptor A2b (Homo sapiens, UniProt P29275).
T1 sequence (P29275 whole entry): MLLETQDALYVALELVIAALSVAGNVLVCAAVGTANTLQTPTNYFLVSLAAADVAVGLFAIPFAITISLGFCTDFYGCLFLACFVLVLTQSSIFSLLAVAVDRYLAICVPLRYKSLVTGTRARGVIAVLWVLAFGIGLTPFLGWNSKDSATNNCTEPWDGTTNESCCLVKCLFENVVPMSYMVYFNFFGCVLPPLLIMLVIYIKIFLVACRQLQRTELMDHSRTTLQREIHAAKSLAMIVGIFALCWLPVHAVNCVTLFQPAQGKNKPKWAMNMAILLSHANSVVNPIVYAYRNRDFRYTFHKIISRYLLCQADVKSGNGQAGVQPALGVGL
In words: Antagonist activity human recombinant adenosine A2B receptor expressed in CHO cells assessed as inhibition of NECA-mediated [3H]cAMP accumulation treated 15 mins before NECA challenge measured after 30 mins by liquid scintillation spectrometry. It counts as functional, cell-based. An outline of the steps: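 CHO cells stably expressing hA2B are pre-incubated 15 min at 37 °C in DMEM with ADA 1 U/mL and Ro 20-1724 20 μM. […] Cells are lysed in 0.4 N HCl. cAMP is measured by [3H]cAMP competition with bovine adrenal binding protein (150 min, 0 °C), with filtration and scintillation counting. Mean ± SEM, four experiments in triplicate.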

Data set [4] concerns the target T2, Mitogen-activated protein kinase; ERK1/ERK2 (Homo sapiens) (UniProt P27361+P28482). In words: Modulation of ERK1/2 phosphorylation in human U87MG cells at 0.05 to 1 nM after 30 mins by ELISA. Type of data set: cell-based. The settings on record: U-87MG ATCC. In general terms: In an ELISA, binding on a coated surface is turned into a signal by an enzyme label.

Data set [5] deals with T3, Adenosine receptor A3 (Homo sapiens, UniProt P0DMS8).
T3 sequence (P0DMS8 whole entry): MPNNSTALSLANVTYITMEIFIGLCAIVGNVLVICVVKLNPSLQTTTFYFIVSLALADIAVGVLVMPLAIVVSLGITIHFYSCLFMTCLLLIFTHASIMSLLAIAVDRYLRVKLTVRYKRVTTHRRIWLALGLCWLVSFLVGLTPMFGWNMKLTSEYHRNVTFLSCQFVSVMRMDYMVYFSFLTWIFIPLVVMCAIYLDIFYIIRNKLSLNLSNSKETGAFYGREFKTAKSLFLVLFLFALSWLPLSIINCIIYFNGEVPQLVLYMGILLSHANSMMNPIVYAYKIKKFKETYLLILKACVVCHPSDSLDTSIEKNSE
In words: biochemical. Type of data set: cell-based, CHO.

In data set [6] the target is T3, Adenosine receptor A3. The data set is described as follows: Antagonist activity human recombinant adenosine A3 receptor expressed in CHO cells assessed as blockade of NECA-mediated inhibition of forskolin-stimulated [3H]cAMP production treated 15 mins before NECA challenge measured after 30 mins by liquid scintillation spectrometry. It counts as functional, cell-based. A digest of the protocol:
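hA3-expressing CHO cells are pre-incubated 15 min at 37 °C with ADA 1 U/mL and Ro 20-1724 20 μM. […] HCl lysates are assayed for cAMP by [3H]cAMP/binding-protein competition with scintillation read-out. IC50 is reported as mean ± SEM of four experiments in triplicate.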
For orientation: cAMP levels reflect the balance of adenylyl cyclase and phosphodiesterase activity.

Data set [7] addresses T4, Adenosine receptor A1 (Homo sapiens, UniProt P30542).
T4 sequence (P30542 whole entry): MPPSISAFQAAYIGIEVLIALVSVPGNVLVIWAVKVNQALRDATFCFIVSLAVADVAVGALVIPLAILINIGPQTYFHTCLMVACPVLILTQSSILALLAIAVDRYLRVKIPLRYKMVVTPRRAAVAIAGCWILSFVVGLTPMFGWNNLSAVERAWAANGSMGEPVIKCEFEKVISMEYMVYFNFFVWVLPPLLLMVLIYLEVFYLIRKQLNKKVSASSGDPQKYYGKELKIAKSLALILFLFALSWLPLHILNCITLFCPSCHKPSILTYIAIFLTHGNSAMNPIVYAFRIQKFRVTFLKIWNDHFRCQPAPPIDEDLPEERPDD
In words: Displacement of [3H]DPCPX from human adenosine A1 receptor expressed in CHO cells. It counts as cell-based.

The target of data set [8] is Adenosine receptor A2a (Homo sapiens, UniProt P29274). The data set is described as follows: biochemical. It counts as cell-based, CHO.
In data set [9] the test system is U-87 MG. In words: Inhibition of Cl-IB-MECA-mediated human U87MG cell proliferation after 48 hrs by trypan blue exclusion assay. Type of data set: functional, cell-based, U-87MG ATCC. A digest of the protocol:
as §1

In data set [10] the target is T5, Adenosine deaminase (Bos taurus) (UniProt P56658).
T5 sequence (whole entry): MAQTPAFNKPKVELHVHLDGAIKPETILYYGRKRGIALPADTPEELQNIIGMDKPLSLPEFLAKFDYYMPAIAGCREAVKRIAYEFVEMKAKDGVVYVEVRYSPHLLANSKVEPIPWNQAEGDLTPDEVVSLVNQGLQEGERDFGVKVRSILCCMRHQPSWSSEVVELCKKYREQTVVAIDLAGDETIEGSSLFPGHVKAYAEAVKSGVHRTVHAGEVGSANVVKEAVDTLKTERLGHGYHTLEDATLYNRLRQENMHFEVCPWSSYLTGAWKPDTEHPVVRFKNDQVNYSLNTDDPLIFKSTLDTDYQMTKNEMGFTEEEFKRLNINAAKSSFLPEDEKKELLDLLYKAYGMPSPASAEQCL
The data set is described as follows: Inhibition of bovine spleen adenosine deaminase at 10 uM after 2 mins by spectrophotometry. An outline of the steps:
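Bovine spleen ADA at 0.3 nM with 50 μM adenosine in 50 mM potassium phosphate, pH 7.2, at 30 °C. Inhibitor is tested at 10 μM with final DMSO ≤4%. Deamination is followed as the change in A262 over 2 min, against a substrate-free blank.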

Data set [11] is described as follows: Octanol-water partition coefficient, log P of the compound. It counts as physicochemical.
Data set [12] addresses T3, Adenosine receptor A3. The data set is described as follows: Antagonist activity at adenosine A3 receptor in human U87MG cells assessed as inhibition of Cl-IB-MECA-mediated ERK1/2 phosphorylation after 30 mins by ELISA. It counts as functional, cell-based, U-87MG ATCC.
Data set [13] addresses T4, Adenosine receptor A1. The data set is described as follows: Inhibition of human adenosine A1 receptor. An outline of the steps:
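Displacement binding using membranes (30 μg protein) from CHO cells stably expressing human A1 receptor. […] Six compound concentrations were tested, in DMSO ≤2% final. Nonspecific binding was defined with 50 μM RPIA. IC50 was converted to Ki by Cheng-Prusoff; at least three determinations.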

In data set [14] the target is T2, Mitogen-activated protein kinase; ERK1/ERK2 (Homo sapiens). In words: Modulation of ERK1/2 phosphorylation in human U87MG cells at 0.25 to 10 nM after 30 mins by ELISA. It counts as cell-based. The settings on record: U-87MG ATCC.
Data set [15] relates to U-87MG ATCC. The data set is described as follows: Antiproliferative activity against human U87MG cell proliferation at 0.1 to 10 nM after 48 hrs by trypan exclusion assay. It counts as functional, cell-based. A digest of the protocol: as §1
Data set [16] concerns the target T6, Adenosine receptor A3 (Homo sapiens) (UniProt P0DMS8).
T6 sequence (whole entry): T3 sequence (P0DMS8 whole entry)
In words: Induction of adenosine A3 receptor-mediated ERK1/2 phosphorylation in human U87MG cells at 100 nM by ELISA. It counts as cell-based. The settings on record: U-87MG ATCC, TDE = time-dependent effect. An outline of the steps:
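Time course in U87MG cells given 100 nM Cl-IB-MECA for 5–120 min. Phospho-ERK1/2 is read by colorimetric cell-based ELISA after fixation, with crystal violet cell-number correction. Results are % of control cells, mean ± SEM, Student t test.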

Structures are written as SMILES. Calls of active or inactive are those of the source. The rule behind the calls is not given here. Where only a bound is given, the exact number is not on record here.

Sequence of Adenosine receptor A2a (P29274 whole entry): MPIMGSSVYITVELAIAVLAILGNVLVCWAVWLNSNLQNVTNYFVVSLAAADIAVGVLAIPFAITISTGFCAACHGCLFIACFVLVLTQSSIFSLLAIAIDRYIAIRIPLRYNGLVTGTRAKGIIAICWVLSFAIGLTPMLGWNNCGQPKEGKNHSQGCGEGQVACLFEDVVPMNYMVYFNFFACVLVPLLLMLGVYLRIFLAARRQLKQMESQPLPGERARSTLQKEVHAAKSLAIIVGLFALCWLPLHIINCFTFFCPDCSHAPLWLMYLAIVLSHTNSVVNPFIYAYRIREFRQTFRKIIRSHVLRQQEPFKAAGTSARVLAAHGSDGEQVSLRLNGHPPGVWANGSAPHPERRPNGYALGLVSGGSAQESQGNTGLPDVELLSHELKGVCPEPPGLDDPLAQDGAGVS
T2 sequence (P27361 whole entry, looked up): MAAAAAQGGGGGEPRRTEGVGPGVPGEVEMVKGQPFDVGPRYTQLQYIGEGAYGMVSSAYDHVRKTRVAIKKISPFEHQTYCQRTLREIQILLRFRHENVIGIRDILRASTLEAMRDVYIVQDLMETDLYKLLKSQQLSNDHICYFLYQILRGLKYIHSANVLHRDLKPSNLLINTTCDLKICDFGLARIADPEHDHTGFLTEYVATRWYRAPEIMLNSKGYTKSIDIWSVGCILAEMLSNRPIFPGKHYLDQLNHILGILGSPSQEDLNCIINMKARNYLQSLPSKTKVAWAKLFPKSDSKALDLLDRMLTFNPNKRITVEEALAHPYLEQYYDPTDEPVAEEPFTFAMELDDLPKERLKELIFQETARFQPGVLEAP
T2 sequence (P28482 whole entry, looked up): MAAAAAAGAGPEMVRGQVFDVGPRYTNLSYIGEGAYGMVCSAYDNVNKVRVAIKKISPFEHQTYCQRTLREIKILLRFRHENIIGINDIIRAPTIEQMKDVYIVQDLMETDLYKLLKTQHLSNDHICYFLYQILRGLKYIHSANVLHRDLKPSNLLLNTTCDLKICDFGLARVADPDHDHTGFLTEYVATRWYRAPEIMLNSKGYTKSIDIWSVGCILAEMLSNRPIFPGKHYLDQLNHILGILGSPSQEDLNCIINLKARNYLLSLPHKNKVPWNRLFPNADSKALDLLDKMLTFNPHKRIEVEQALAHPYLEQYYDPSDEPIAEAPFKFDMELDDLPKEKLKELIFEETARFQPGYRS

The IC50 is the concentration that inhibits the measured activity by half. What is called Ki is a dissociation constant, usually derived from enzyme kinetics or from competition with a known ligand. In general, logP refers to the decadic logarithm of the partition coefficient of the neutral form, usually between octanol and water. Read a high logP as higher lipophilicity. For `COc1ccc(C(=O)Nc2nc(-c3ccccc3)nc3nn(C)cc23)cc1`, the outcome in [1] and in [4] was inactive. The IC50 in data set [2] worked out at 0.057 nM; in [3], 53.9 nM; in [6], 2.4 nM; in data set [9], 0.091 nM; in data set [12], 0.061 nM. The inhibitory constant (Ki) turned out to be 0.18 nM in data set [5], 1040 nM in [7] and 3180 nM in data set [8]. In addition, the inhibition result in data set [10] is “inactive”. In data set [11], this molecule showed a logP of 4.

As to `O=C(Nc1ccccc1)Nc1nc(-c2ccccc2)nc2nn(Cc3ccccc3)cc12`, the 50% inhibitory concentration (IC50) in data set [3] came to 1320 nM; in [6], 5.7 nM. Besides, the Ki in data set [5] was 2.9 nM; in data set [7], 290 nM; in [8], above 10000 nM. Further, the inhibition entry in data set [10] was “inactive”.

Regarding `Cc1cn2c(NC(=O)c3ccccc3)nc(-c3ccccc3)nc2n1`, the affinity in data set [13], expressed as Ki, was 350 nM.

On to `O=C(Nc1nc(-c2ccccc2)nc2nn(Cc3ccccc3)cc12)c1ccccc1`, for which the figures for the half-inhibitory concentration (IC50) in [3] and in data set [6] were 272 nM and 53 nM, respectively. Further, the Ki in [5] was determined as 3 nM; in data set [7], 53 nM; in [8], 181 nM. For the same molecule, in [10], the inhibition result was “inactive”.

Turning to `Cn1cc2c(NC(=O)c3ccccc3)nc(-c3ccccc3)nc2n1`, the half-maximal inhibitory concentration (IC50) in [2] was found to be 0.41 nM; in data set [3], 49.8 nM; in data set [6], 1.9 nM; in data set [9] it was 0.17 nM; in data set [12], 0.74 nM. The result in data set [14] and in [15] was inactive. Besides, the figures for the Ki in [5], in [7] and in data set [8] were 0.6 nM, 334 nM and 728 nM, respectively. Further, the inhibition entry in data set [10] was “inactive”. This molecule displayed a logP in [11] of 3.8.

Turning to `O=C(Nc1nc(-c2ccccc2)nc2nn(Cc3ccccc3)cc12)c1cccc(Cl)c1`, the IC50 was 1330 nM in [3] and 7.6 nM in data set [6]. Further, the inhibitory constant (Ki) is 3.7 nM in data set [5], above 10000 nM in data set [7] and above 10000 nM in [8]. Moreover, the inhibition entry in data set [10] was “inactive”.

For `CNC(=O)OC[C@H]1O[C@@H](n2cnc3c(NCc4cccc(I)c4)nc(Cl)nc32)[C@H](O)[C@@H]1O`, the Activity result in data set [16] is “tde”. This molecule also came in with an inhibitory constant (Ki) in data set [7] of 120 nM.

For `COc1ccc(NC(=O)Nc2nc(-c3ccccc3)nc3nn(Cc4ccccc4)cc23)cc1`, the IC50 in [3] was 1470 nM; in data set [6], 8.2 nM. In addition, the inhibition constant Ki in data set [5] is 2.9 nM; in [7] it was above 10000 nM; in [8] it was above 10000 nM. Besides, in data set [10], the inhibition entry was “inactive”.

Values taken from ChEMBL document CHEMBL1157749, “Novel N2-substituted pyrazolo[3,4-d]pyrimidine adenosine A3 receptor antagonists: inhibition of A3-mediated human glioblastoma cell proliferation” (J Med Chem, 2010).
